Measurements reported in ChEMBL document CHEMBL3286367, “Synthesis of new class of spirocarbocycle derivatives by multicomponent domino reaction and their evaluation for antimicrobial, anticancer activity and molecular docking studies” (2014).
Converted amounts (≈) assume the structure as drawn.

Legend:
[1] = test system: Staphylococcus epidermidis; assay: Antimicrobial activity against Staphylococcus epidermidis MTCC 3615 assessed as absence of visible growth after 24 hrs
Micrococcus luteus [2] = assay: Antimicrobial activity against Micrococcus luteus MTCC 106 assessed as zone of inhibition at 1 mg/disc after 24 hrs incubation by disc diffusion assay; assay type: functional
Procedure, shortened: (§1)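 Inocula grown in Mueller Hinton broth for 24 h at 37 °C and swabbed onto Mueller Hinton agar. Discs carried 1 mg compound each and stood 30 min at room temperature before 24 h incubation at 37 °C. Solvent as negative control. Inhibition zones recorded in mm; experiment done twice.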

Salmonella typhimurium [3] = assay: Antimicrobial activity against Salmonella typhimurium MTCC 1251 assessed as zone of inhibition at 1 mg/disc after 24 hrs incubation by disc diffusion assay; assay type: functional, Salmonella enterica subsp. enterica serovar Typhimurium
Procedure, shortened: as §1

Micrococcus luteus [4] = assay: Antimicrobial activity against Micrococcus luteus MTCC 106 assessed as absence of visible growth after 48 to 72 hrs; assay type: functional
Shigella flexneri [5] = assay: Antimicrobial activity against Shigella flexneri MTCC 1457 assessed as zone of inhibition at 1 mg/disc after 24 hrs incubation by disc diffusion assay; assay type: functional
Procedure, shortened: as §1

Proteus vulgaris [6] = assay: Antimicrobial activity against Proteus vulgaris MTCC 1771 assessed as absence of visible growth after 48 to 72 hrs; assay type: functional
Klebsiella pneumoniae [7] = assay: Antimicrobial activity against Klebsiella pneumonia MTCC 109 assessed as zone of inhibition at 1 mg/disc after 24 hrs incubation by disc diffusion assay; assay type: functional
Procedure, shortened: as §1

Klebsiella aerogenes [8] = assay: Antimicrobial activity against Enterobacter aerogenes MTCC 111 assessed as zone of inhibition at 1 mg/disc after 24 hrs incubation by disc diffusion assay; assay type: functional
Procedure, shortened: as §1

Klebsiella aerogenes [9] = assay: Antimicrobial activity against Enterobacter aerogenes MTCC 111 assessed as absence of visible growth after 48 to 72 hrs; assay type: functional
Malassezia pachydermatis = assay: Antifungal activity against Malassezia pachydermatis assessed as zone of inhibition at 1 mg/disc after 48 hrs incubation by disc diffusion assay; assay type: functional
Procedure, shortened: (§2)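 Disc diffusion on Mueller Hinton agar with swabbed cultures, 1 mg compound per disc. Discs stood 30 min at room temperature for diffusion, then plates incubated 48 h at 28 °C. Solvent as negative control. Yeast pre-grown in Sabouraud dextrose broth at 28 °C for 48-72 h; filamentous fungal spores came from SDA slants grown 10 days at 28 °C. Zone diameters in mm; run twice.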

Shigella flexneri [10] = assay: Antimicrobial activity against Shigella flexneri MTCC 1457 assessed as absence of visible growth after 48 to 72 hrs; assay type: functional
Proteus vulgaris [11] = assay: Antimicrobial activity against Proteus vulgaris MTCC 1771 assessed as zone of inhibition at 1 mg/disc after 24 hrs incubation by disc diffusion assay; assay type: functional
Procedure, shortened: as §1

Salmonella typhimurium [12] = assay: Antimicrobial activity against Salmonella typhimurium MTCC 1251 assessed as absence of visible growth after 48 to 72 hrs; assay type: functional, Salmonella enterica subsp. enterica serovar Typhimurium; conditions: Salmonella enterica
Klebsiella pneumoniae [13] = assay: Antimicrobial activity against Klebsiella pneumonia MTCC 109 assessed as absence of visible growth after 48 to 72 hrs; assay type: functional
Candida albicans = assay: Antifungal activity against Candida albicans MTCC 227 assessed as zone of inhibition at 1 mg/disc after 48 hrs incubation by disc diffusion assay; assay type: functional
Procedure, shortened: as §2

Staphylococcus aureus [14] = assay: Antimicrobial activity against Staphylococcus aureus MTCC 96 assessed as absence of visible growth after 48 to 72 hrs; assay type: functional
Staphylococcus aureus [15] = assay: Antimicrobial activity against methicillin-resistant Staphylococcus aureus assessed as zone of inhibition at 1 mg/disc after 24 hrs incubation by disc diffusion assay; assay type: functional
Procedure, shortened: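 Inoculum grown in Mueller Hinton broth 24 h at 37°C, swabbed onto Mueller Hinton agar and dried 10 min. Discs loaded at 1 mg/disc, then 30 min at room temperature for diffusion. Plates incubated 24 h at 37°C. Solvent negative control; streptomycin positive control. Zone of inhibition read in mm; experiment done twice.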

Staphylococcus aureus [16] = assay: Antimicrobial activity against methicillin-resistant Staphylococcus aureus assessed as absence of visible growth after 48 to 72 hrs; assay type: functional
Procedure, shortened: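 Broth two-fold serial dilution in 96-well plates, 1000 to 7.81 µg/mL, compound dissolved in DMSO (2%). Inoculum grown in Mueller Hinton broth 24 h at 37°C. Streptomycin positive control. 5 µl of tested broth plated on MHA; MIC is the lowest concentration inhibiting visible growth on agar.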

[17] = test system: Staphylococcus epidermidis; assay: Antimicrobial activity against Staphylococcus epidermidis MTCC 3615 assessed as zone of inhibition at 1 mg/disc after 24 hrs incubation by disc diffusion assay; assay type: functional
Procedure, shortened: as §1

Staphylococcus aureus [18] = assay: Antimicrobial activity against Staphylococcus aureus MTCC 96 assessed as zone of inhibition at 1 mg/disc after 24 hrs incubation by disc diffusion assay; assay type: functional
Procedure, shortened: as §1

Shigella flexneri [19] = assay: Antimicrobial activity against Shigella flexneri MTCC 1457 assessed as absence of visible growth after 24 hrs
[20] = test system: Staphylococcus epidermidis; assay: Antimicrobial activity against Staphylococcus epidermidis MTCC 3615 assessed as absence of visible growth after 48 to 72 hrs; assay type: functional
A549 [21] = assay: Anticancer activity against human A549 cells assessed as cell growth inhibition at 20 ug/ml by MTT assay; assay type: functional; conditions: read-out: GI
Procedure, shortened: (§3)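 A549 cells kept in DMEM with 10% FBS, 2 mM L-glutamine, penicillin/streptomycin, pH 7.2. Seeded at 5000 cells/well in medium with compound at 5–50 µg/mL. Grown at 37 °C, 5% CO2. Medium then replaced by 1 mg/mL MTT for 4 h and formazan dissolved in DMSO. Absorbance read at 540 nm; three replicate experiments.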

A549 [22] = assay: Anticancer activity against human A549 cells assessed as cell growth inhibition at 50 ug/ml by MTT assay; assay type: functional; conditions: read-out: GI
Procedure, shortened: as §3

A549 [23] = assay: Anticancer activity against human A549 cells assessed as cell growth inhibition at 5 ug/ml by MTT assay; assay type: functional; conditions: read-out: GI
Procedure, shortened: as §3

A549 [24] = assay: Anticancer activity against human A549 cells assessed as cell growth inhibition at 40 ug/ml by MTT assay; assay type: functional; conditions: read-out: GI
Procedure, shortened: as §3

A549 [25] = assay: Anticancer activity against human A549 cells assessed as cell growth inhibition at 30 ug/ml by MTT assay; assay type: functional; conditions: read-out: GI
Procedure, shortened: as §3

A549 [26] = assay: Anticancer activity against human A549 cells assessed as cell growth inhibition at 10 ug/ml by MTT assay; assay type: functional; conditions: read-out: GI
Procedure, shortened: as §3

Klebsiella pneumoniae [27] = assay: Antimicrobial activity against Klebsiella pneumonia MTCC 109 assessed as absence of visible growth after 24 hrs

| Structure (SMILES) | MIC [1] | inhibition zone (IZ) (Micrococcus luteus [2]) | inhibition zone (IZ) (Salmonella typhimurium [3]) | MIC (Micrococcus luteus [4]) | inhibition zone (IZ) (Shigella flexneri [5]) | MIC (Proteus vulgaris [6]) | inhibition zone (IZ) (Klebsiella pneumoniae [7]) | inhibition zone (IZ) (Klebsiella aerogenes [8]) | MIC (Klebsiella aerogenes [9]) | inhibition zone (IZ) (Malassezia pachydermatis) | inhibition zone (IZ) (Proteus vulgaris [11]) | MIC (Salmonella typhimurium [12]) | MIC (Klebsiella pneumoniae [13]) | inhibition zone (IZ) (Candida albicans) | MIC (Staphylococcus aureus [14]) | inhibition zone (IZ) (Staphylococcus aureus [15]) | MIC (Staphylococcus aureus [16]) | inhibition zone (IZ) [17] | inhibition zone (IZ) (Staphylococcus aureus [18]) | MIC (Shigella flexneri [19]) | other results |
| --- | --- | --- | --- | --- | --- | --- | --- | --- | --- | --- | --- | --- | --- | --- | --- | --- | --- | --- | --- | --- | --- |
| Cc1ccc([C@H]2[C@@H]3CCCC=C3C(C#N)=C(N)C23C(=O)c2ccccc2C3=O)cc1 (relative stereo) | 500 µg/mL (≈ 1270 µM) | 9 mm | 14 mm | 1000 µg/mL (≈ 2540 µM) | 8 mm | 500 µg/mL (≈ 1270 µM) | 15 mm | 13 mm | 250 µg/mL (≈ 634 µM) | 11 mm | 10 mm | 250 µg/mL (≈ 634 µM) | 250 µg/mL (≈ 634 µM) | 10 mm | 250 µg/mL (≈ 634 µM) | 11 mm | 250 µg/mL (≈ 634 µM) | 10 mm | 10 mm | – | MIC (Shigella flexneri [10]): 1000 µg/mL (≈ 2540 µM) |
| CN[C@@H]1[C@H](O[C@H]2[C@H](O[C@H]3[C@H](O)[C@@H](O)[C@H](N=C(N)N)[C@@H](O)[C@@H]3N=C(N)N)O[C@@H](C)[C@]2(O)C=O)O[C@@H](CO)[C@H](O)[C@H]1O [STREPTOMYCIN] | – | 26 mm | 18 mm | 6.25 µg/mL (≈ 10.7 µM) | 30 mm | 6.25 µg/mL (≈ 10.7 µM) | 20 mm | 22 mm | 25 µg/mL (≈ 43 µM) | – | 30 mm | 30 µg/mL (≈ 51.6 µM) | 6.25 µg/mL (≈ 10.7 µM) | – | 6.25 µg/mL (≈ 10.7 µM) | 30 mm | 6.25 µg/mL (≈ 10.7 µM) | 26 mm | 14 mm | 6.25 µg/mL (≈ 10.7 µM) | MIC [20]: 6.25 µg/mL (≈ 10.7 µM) |
| N#CC1=C(N)[C@]2(C(=O)Nc3ccccc32)[C@@H](c2cccs2)[C@@H]2CCCC=C12 | – | 15 mm | 15 mm | 250 µg/mL (≈ 669 µM) | 25 mm | 62.5 µg/mL (≈ 167 µM) | 16 mm | 17 mm | 125 µg/mL (≈ 335 µM) | 12 mm | 23 mm | 250 µg/mL (≈ 669 µM) | 125 µg/mL (≈ 335 µM) | 10 mm | 250 µg/mL (≈ 669 µM) | 21 mm | 62.5 µg/mL (≈ 167 µM) | 19 mm | 13 mm | 62.5 µg/mL (≈ 167 µM) | inhibition of growth at 20 µg/mL (A549 [21]): 62.4%; inhibition of growth at 50 µg/mL (A549 [22]): 83.9%; inhibition of growth at 5 µg/mL (A549 [23]): 25.7%; MIC [20]: 125 µg/mL (≈ 335 µM); inhibition of growth at 40 µg/mL (A549 [24]): 75.9%; inhibition of growth at 30 µg/mL (A549 [25]): 67.8%; inhibition of growth at 10 µg/mL (A549 [26]): 45.8% |
| N#CC1=C(N)C2(C(=O)c3ccccc3C2=O)[C@@H](c2ccc(Cl)cc2)[C@@H]2CCCCC=C12 (relative stereo) | 125 µg/mL (≈ 291 µM) | 21 mm | 18 mm | 62.5 µg/mL (≈ 146 µM) | 22 mm | 62.5 µg/mL (≈ 146 µM) | 17 mm | 18 mm | 125 µg/mL (≈ 291 µM) | 12 mm | 23 mm | 125 µg/mL (≈ 291 µM) | – | 13 mm | 250 µg/mL (≈ 583 µM) | 21 mm | 62.5 µg/mL (≈ 146 µM) | 17 mm | 13 mm | 62.5 µg/mL (≈ 146 µM) | inhibition of growth at 20 µg/mL (A549 [21]): 47.5%; inhibition of growth at 50 µg/mL (A549 [22]): 78.8%; inhibition of growth at 5 µg/mL (A549 [23]): 12.1%; inhibition of growth at 40 µg/mL (A549 [24]): 62.4%; inhibition of growth at 30 µg/mL (A549 [25]): 56.2%; inhibition of growth at 10 µg/mL (A549 [26]): 28.1%; MIC (Klebsiella pneumoniae [27]): 125 µg/mL (≈ 291 µM) |
| Cc1ccc([C@H]2[C@@H]3CCC=C3C(C#N)=C(N)C23C(=O)c2ccccc2C3=O)cc1 (relative stereo) | 250 µg/mL (≈ 657 µM) | 12 mm | 10 mm | 250 µg/mL (≈ 657 µM) | 13 mm | 125 µg/mL (≈ 329 µM) | 15 mm | 15 mm | 250 µg/mL (≈ 657 µM) | 13 mm | 16 mm | 500 µg/mL (≈ 1310 µM) | 250 µg/mL (≈ 657 µM) | 10 mm | 125 µg/mL (≈ 329 µM) | 12 mm | 250 µg/mL (≈ 657 µM) | 14 mm | 17 mm | – | MIC (Shigella flexneri [10]): 250 µg/mL (≈ 657 µM) |
| COc1ccc([C@H]2[C@@H]3CCCC=C3C(C#N)=C(N)C23C(=O)CCCC3=O)cc1 (relative stereo) | – | 21 mm | 11 mm | 250 µg/mL (≈ 664 µM) | 19 mm | 125 µg/mL (≈ 332 µM) | 16 mm | 14 mm | 250 µg/mL (≈ 664 µM) | 9 mm | 17 mm | 250 µg/mL (≈ 664 µM) | 125 µg/mL (≈ 332 µM) | 10 mm | 250 µg/mL (≈ 664 µM) | 15 mm | 250 µg/mL (≈ 664 µM) | 13 mm | 14 mm | 125 µg/mL (≈ 332 µM) | MIC [20]: 250 µg/mL (≈ 664 µM) |
